{"source": "ChEMBL document CHEMBL1156477", "about": "“Small-molecule-mediated rescue of protein function by an inducible proteolytic shunt” (Proc Natl Acad Sci U S A, 2007)", "test_system": "SYF", "experiment": "Effect on proliferation of mouse SYF cells expressing FRB3-ubiquitin-C-v-src construct at 100 nM after 24 hsr by MTT assay", "format": "functional, cell-based", "procedure,_shortened": "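SYF cells (DMEM/10% FBS, 37°C, 5% CO2) transfected via FuGENE-6 with construct 1 plus v-Src cleavage construct; after 24 h expression, trypsinized, ~1 × 10^4 cells replated with rapamycin (100 nM) or DMSO; MTT proliferation assay performed after a further 24 h.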", "note": "Activity calls are given as the source filed them. The calls are words filed in the database; no cut-off is given here.", "data": [{"compound": "CO[C@H]1C[C@@H]2CC[C@@H](C)[C@@](O)(O2)C(=O)C(=O)N2CCCC[C@H]2C(=O)O[C@H]([C@H](C)C[C@@H]2CC[C@@H](O)[C@H](OC)C2)CC(=O)[C@H](C)/C=C(\\C)[C@@H](O)[C@@H](OC)C(=O)[C@H](C)C[C@H](C)/C=C/C=C/C=C/1C", "values": [{"measurement": "Activity", "value": "Active"}]}]}
